Source: ChEMBL document CHEMBL4513216, “Probing the Open Global Health Chemical Diversity Library for Multistage-Active Starting Points for Next-Generation Antimalarials” (ACS Infect Dis, 2020)

Assay: Toxicity liver stage against HepG2, at 10uM
Type: cell-based
Design: test concentration 10 uM, cell line HepG2-A16-CD81EGFP
Conditions: human, HepG2-A16-CD81EGFP cells; read-out: INHIBITION
In short: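 Uninfected HepG2-A16-CD81EGFP cells, 3 × 10^3 per well, 1536-well, plated on prespotted compound at 10 μM final, parasite-free screening media added to match infected plates; puromycin 10 μM positive, DMSO 0.5% negative; run in parallel with 48 h PbLuc assay at 37 °C, 5% CO2; viability by CellTiter-Glo luminescence, normalized to controls.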

Row | SMILES | cytotoxicity at 10 µM
1 | CC(C)(C)CN[C@@H]1CO[C@H](CNC(=O)Nc2ccccc2)[C@H]1O | 6.98%
2 | O=C(NC[C@H]1C[C@@H]2CCN1C[C@@H]2CN1CCOCC1)Nc1ccsc1 | 1.03%
3 | COCCNC(=O)c1ccc2c(=O)n3c(nc2c1)CCCCC3 | 5.53%
4 | CCOC(=O)CNC(=O)NCc1cccn1Cc1ccccc1 | 9.71%
5 | CN(C)C(=O)CN1CCC2(CC1)CC(=O)c1ccc3ccccc3c1O2 | 6.17%
6 | COC(=O)CN1Cc2cc3c(cc2NCCC1=O)OCO3 | -8.1%
7 | CC(C)COC(=O)N1CC(=O)N(CCc2ccccc2)CC(O)C1 (stereo unspecified) | -16.6%
8 | Cc1cnc2n(c1=O)C(CC(=O)NCc1cccnc1)CS2 (stereo unspecified) | 4.22%
9 | COc1ccc(CC(C)(O)CNC(=O)Cc2cccs2)cc1 (stereo unspecified) | 14.7%
10 | O=S(=O)(NCC1(O)CCOCC1)c1c(F)cccc1F | -4.97%
11 | O=C(Cn1ccc2ccccc21)N1CCC(Oc2cnccn2)CC1 | 4.61%
12 | COc1ccccc1CN1CCC2(CCC(C(=O)N(C)C)O2)CC1 (stereo unspecified) | 0.493%
13 | N#Cc1ccc(C(=O)N2CCC3(CC2)CC3)cc1 | 3.56%
14 | CCc1ccc2c(C3CN(S(C)(=O)=O)C3)ncn2c1 | 10.6%
15 | Cc1ncoc1C(=O)N1C[C@@H]2CN(CC3CC3)CCO[C@@H]2C1 | 9.23%
16 | Cc1ncsc1CN1C[C@@H]2CN(Cc3cccnc3)CCO[C@@H]2C1 | 5.05%
17 | O=C(NC1CCCCC1)N1C[C@@H]2OCCN(C(=O)c3ccco3)[C@@H]2C1 | -152%
18 | COCC(=O)N1CC2(CCN(c3ccccc3)C2)C1 | 10.1%
19 | CC(C)NC(=O)[C@H]1C[C@@H]2[C@@H](C1)OCCN2Cc1ccncc1 | 6.62%
20 | CN(C)CCCNC(=O)c1ccccc1NC(=O)c1ccccc1Cl | -0.986%
21 | CC(C)C[C@H](NC(=O)Cc1csc(-c2cccc(Cl)c2)n1)C(=O)O | 3.51%

Row | SMILES | cytotoxicity at 10 µM
22 | COc1ccc(C2=C(C)C(N3CCc4ccccc43)=NS2(=O)=O)cc1 | -4.66%
23 | N#Cc1ccc(OC2CCN(C(=O)c3ccc4c(c3)OCO4)CC2)nc1 | -14.7%
24 | O=C1CC(c2ccsc2)c2sc(C(=O)O)c(-c3ccccc3)c2N1 (stereo unspecified) | 15.2%
25 | CC(C)Oc1ncnc2c1CCN(Cc1cccs1)CC2 | -0.935%
26 | CCn1cc(S(=O)(=O)N2CCN(S(=O)(=O)c3ccc(Br)s3)CC2)cn1 | 6.24%
27 | CCc1noc(C2CCCCN2C(=O)c2sccc2C)n1 (stereo unspecified) | 10.3%
28 | Fc1cccc(Cc2cncc(C3CCCN3C3CCOCC3)n2)c1 (stereo unspecified) | -0.685%
29 | CC(=O)N1CCN(c2ccc(Cl)nn2)C(=O)C1 | 6.69%
30 | O=C(c1ccc(Cl)cc1)N1CCC(N2CCCNC2=O)CC1 | 8.55%
31 | CC(C)CN(CC(O)c1ccccc1)C(=O)NC(C)C (stereo unspecified) | -3.96%
32 | Cc1cc(C(=O)N(CC(=O)O)CC(C)C)ccc1F | -6.07%
33 | Cc1csc(N(C)C(=O)C2CC(=O)N(c3ccccc3Cl)C2)n1 (stereo unspecified) | 11.8%
34 | Cc1cc(C[S+]([O-])Cc2ccccc2F)no1 (stereo unspecified) | -3.71%
35 | Cc1nnc(CN(C)CC(=O)N2CCCN(C3CCCC3)CC2)n1C | 7.1%
36 | COCCN(C(=O)c1nc(-c2ccco2)sc1C)C1CC1 | -8.96%
37 | COc1ccc(N(C)C(=O)c2cccc(S(C)(=O)=O)c2)cn1 | 7.36%
38 | CC(=O)N(Cc1ncc(C)o1)C1CCN(CCn2cccn2)C1 (stereo unspecified) | 6.49%
39 | CCNC(=O)N(C)CCCc1n[nH]c(N)c1C#N | 10.3%
40 | CC(C)(C)CN(CCC#N)Cn1cc(Cl)cn1 | 6.29%
41 | CC1(C)CN(CC(F)(F)F)CCN1CC(=O)N1CCCCC1 | 13.2%
42 | Fc1ccc(C2CN(c3ncnc4[nH]ncc34)CCO2)cc1 (stereo unspecified) | 27.1%

Row | SMILES | cytotoxicity at 10 µM
43 | CN(CC(=O)NCc1ccco1)Cc1nc2c(s1)CCCC2 | 13.6%
44 | Cc1sc(Br)cc1S(=O)(=O)NCc1ccccn1 | -3.85%
45 | CC(=O)N1CCN(C(=O)CNc2c(C)cccc2OC(F)F)CC1 | 3.24%
46 | Cc1nc(CSCc2ccc(OCC(F)(F)F)nc2)no1 | -2.34%
47 | CCC1COCCN1C(=O)NCc1nccn1Cc1ccccc1 (stereo unspecified) | -0.457%
48 | Cc1ccc(S(=O)(=O)N2CCN(C)c3ccncc32)cc1F | 9.21%
49 | CC(C)n1ccc(-c2cc(C(=O)N3CCCC3)c3ccccn23)n1 | -2.7%
50 | Cc1noc(C)c1C(=O)N1CC[C@H]2C[C@@H](c3nccs3)O[C@@H]2C1 | -1.62%
51 | Cc1nc(N(Cc2ccncc2)CC2CCCO2)c2ccsc2n1 (stereo unspecified) | -155%
52 | O=C(O)c1cc(-c2ccoc2)cc(S(=O)(=O)N2CCSCC2)c1 | 0.49%
53 | CCN(C)c1nccc(N2CCN[C@H]3CS(=O)(=O)C[C@H]32)n1 | 7.85%
54 | Cc1nc(CN(C)CC2CCCN(CCc3ccc(Cl)cc3)C2)no1 (stereo unspecified) | 8.15%
55 | CCS(=O)(=O)c1ncc(CN2CCOCC2)n1CCCc1ccccc1 | 7.57%
56 | COC(C)(C)C(=O)NCC1CCN(Cc2cc3ccccc3[nH]2)C1 (stereo unspecified) | 5.85%
57 | Cc1cc(N2CCC(n3cc(CCCO)nn3)CC2)ccn1 | 3.6%
58 | CC(C1CCN(Cc2cnn(C)c2C2CC2)CC1)N1CCCC1 (stereo unspecified) | 6.29%
59 | COc1ccc(-c2nccnc2C2CCN(C(C)=O)CC2)cc1 | -4.43%
60 | CS(=O)(=O)N1CCC(C(=O)NC(Cc2ccsc2)c2ccccn2)CC1 (stereo unspecified) | -2.91%
61 | COc1ccccc1N1CCC(CNCc2ccc(C#N)cc2)C1 (stereo unspecified) | -12.1%
62 | O=C(CCc1nc2ccccc2[nH]1)N1CCCC(n2cccn2)C1 (stereo unspecified) | -15.9%
63 | c1ccc(-c2cnc(CN3CCCC3Cn3cccn3)o2)cc1 (stereo unspecified) | -13.6%

Row | SMILES | cytotoxicity at 10 µM
64 | O=C1OCCC1N1CCN(C(=O)Cc2ccccc2Cl)CC1 (stereo unspecified) | -9.2%
65 | CCc1nccn1C1CCCN(C(=O)c2ccc3nncn3c2)C1 (stereo unspecified) | -12.7%
66 | COc1cc(C(C)=O)ccc1OCC(=O)N(C)Cc1cnn(C)c1 | -3.88%
67 | COCCN1CCC(CNC(=O)C2(c3cc(C)cc(C)c3)CCC2)C1 (stereo unspecified) | -7.4%
68 | CC(C)c1nc(C2CCCN(C(=O)CCCn3cncn3)C2)no1 (stereo unspecified) | -3.29%
69 | CCc1c(C(=O)NCC(=O)OCC2CC2)cnn1-c1ccc(C)cc1 | -3.81%
70 | O=C(NCCNc1ncccn1)C1CCN(CC(F)(F)F)CC1 | -5.6%
71 | COc1ccc(F)cc1C(C)NC(=O)Cn1ccc(=O)n(C)c1=O (stereo unspecified) | -8.35%
72 | Cc1cnn(CC2CCCN2Cc2nccn2C)c1 (stereo unspecified) | 3.54%
73 | O=C(NCC(O)CN1CCc2ccccc2C1)Nc1cccnc1 (stereo unspecified) | 3.2%
74 | CC(C)c1nc(C2CCCN(C(=O)c3ccc4[nH]cnc4c3)C2)no1 (stereo unspecified) | -3.87%
75 | CCOc1ccc(CC(CNC(=O)c2ccoc2)C(N)=O)cc1 (stereo unspecified) | 5.37%
76 | Cc1noc(C2CCCN(C(=O)c3ccc(Br)cc3F)C2)n1 (stereo unspecified) | -8.06%
77 | CC(=O)N1CCN(Cc2ccncc2)CC2(CC(=O)N(C)C2)C1 (stereo unspecified) | -1.83%
78 | O=C(NCc1ccccn1)[C@H]1COC[C@H]2CN(c3ncccn3)C[C@H]21 | 9.19%
79 | Cc1nc(CN2CCN(CC3CCOC3)Cc3cccnc32)cs1 (stereo unspecified) | 11%
80 | COCCN1CCC2(CC1)CC1(CCN(S(C)(=O)=O)CC1)N(C)C2=O | 0.964%
81 | Cn1cnc(S(=O)(=O)N2C[C@H](OCC3CC3)[C@H]3OCCC[C@H]32)c1 | -149%
